From ChEMBL document CHEMBL5104204, “Synthesis and in vitro anticancer evaluation of novel flavonoid-based amide derivatives as regulators of the PI3K/AKT signal pathway for TNBC treatment” (RSC Med Chem, 2022) come the findings set out here.

As usually defined, the pIC50 is the negative decadic logarithm of the IC50, by convention in mol/L.

In one experiment the test system is MCF7. Kind of experiment: Antitumor activity against human MCF7 cells assessed as inhibit cell proliferation incubated for 72 hrs by CCK-8 assay. Type of experiment: functional, cell-based. To be noted: MCF7, 72 h. The procedure, abridged:
(§1)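 CCK8 viability readout. Culture media: HCC1937, A549, HeLa and GTL-16 in RPMI 1640; MDA-MB-231, MCF-7 and HepG2 in high-glucose DMEM; all with 10% FBS and penicillin/streptomycin, 37 °C, 5% CO2. 4×10^3–6×10^3 cells/well, 24 h, then compounds in serum-free medium, 72 h at 37 °C. 10% CCK8, 2 h, OD 450/630 nm. Five wells per group; IC50 from inhibition rate; three independent experiments, mean ± SD.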
On the technique in general: Tetrazolium assays rely on reduction of a dye to a coloured formazan, in cell work by metabolically active cells.

For the next experiment, the system named is HCC1937. Briefly: Antitumor activity against human HCC1937 cells assessed as inhibit cell proliferation incubated for 72 hrs by CCK-8 assay. Type of experiment: functional, cell-based. The conditions noted are these: HCC1937, 72 h. A digest of the protocol:
as §1

The test system of another experiment is GTL 16 cell line. Kind of experiment: Antitumor activity against human GTL 16 cell line assessed as inhibit cell proliferation incubated for 72 hrs by CCK-8 assay. Type of experiment: functional, cell-based. To be noted: GTL 16, 72 h. A digest of the protocol: as §1
The subject of a further experiment is HeLa. Briefly: Antitumor activity against human HeLa cells assessed as inhibit cell proliferation incubated for 72 hrs by CCK-8 assay. In kind it is functional, cell-based. The procedure, abridged: as §1
Experiment [1] has as its system MDA-MB-231. Briefly: Inhibition of colony formation in human MDA-MB-231 cells assessed as decrease in size of colony forming cells at 0.44 to 3.52 uM incubated for 48 hrs by crystal violet staining based assay. Type of experiment: functional, cell-based. The conditions noted are these: dose 0.44-3.52 µM, DDE = dose-dependent effect. A digest of the protocol: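 Colony formation, MDA-MB-231: 800 cells/well, three replicate wells per group, grown 5–7 days at 37 °C, 5% CO2 until 30–50-cell clusters formed. Drug then added for 24, 48 or 72 h. Washed with cold PBS, fixed in 4% paraformaldehyde 30 min, stained with 0.5% crystal violet, imaged, colonies counted; n = 3.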

Experiment [2] has as its system MDA-MB-231. Briefly: Induction of apoptosis in human MDA-MB-231 cells assessed as half-moon, loop and ellipse shaped fragment formation at 0.88 to 3.52 uM incubated for 48 hrs by Hoechst 33258 staining based fluorescence microscopic analysis. Type of experiment: functional, cell-based. To be noted: dose 0.88-3.52 µM, DDE = dose-dependent effect. A digest of the protocol: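 MDA-MB-231 seeded at 2×10^5–3×10^5 per well and incubated overnight (37 °C, 5% CO2). Exposed to compound for 48 h. Fixed in methanol 30 min, then stained with Hoechst 33258 for 30 min at room temperature in the dark. Nuclear morphology scored by fluorescence microscopy; n = 3, mean ± SD.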

The test system of experiment [3] is MDA-MB-231. Briefly: Induction of apoptosis in human MDA-MB-231 cells assessed as necrotic cells at 2.2 uM incubated for 48 hrs AnnexinV/ propidium iodide staining based flow cytometry (Rvb= 0.54%). Type of experiment: functional.
Experiment [4] deals with MDA-MB-231. Kind of experiment: Induction of apoptosis in human MDA-MB-231 cells assessed as necrotic cells at 3.52 uM incubated for 48 hrs AnnexinV/ propidium iodide staining based flow cytometry (Rvb= 0.54%). Type of experiment: functional. Background: Flow cytometry measures light scatter and fluorescence of single cells or particles in a stream.
For experiment [5], the system named is MDA-MB-231. Briefly: Induction of apoptosis in human MDA-MB-231 cells assessed as necrotic cells at 7.04 uM incubated for 48 hrs AnnexinV/ propidium iodide staining based flow cytometry (Rvb= 0.54%). Type of experiment: functional.
Experiment [6] concerns MDA-MB-231. Briefly: Induction of apoptosis in human MDA-MB-231 cells assessed as early apoptotic cells at 0.88 uM incubated for 48 hrs AnnexinV/ propidium iodide staining based flow cytometry (Rvb= 0.3%). Type of experiment: functional.
Experiment [7] relates to MDA-MB-231. Briefly: Induction of apoptosis in human MDA-MB-231 cells assessed as early apoptotic cells at 1.76 uM incubated for 48 hrs AnnexinV/ propidium iodide staining based flow cytometry (Rvb= 0.3%). Type of experiment: functional.
Experiment [8] concerns MDA-MB-231. Briefly: Induction of apoptosis in human MDA-MB-231 cells assessed as early apoptotic cells at 2.2 uM incubated for 48 hrs AnnexinV/ propidium iodide staining based flow cytometry (Rvb= 0.3%). Type of experiment: functional.
Experiment [9] concerns MDA-MB-231. Briefly: Induction of apoptosis in human MDA-MB-231 cells assessed as early apoptotic cells at 3.52 uM incubated for 48 hrs AnnexinV/ propidium iodide staining based flow cytometry (Rvb= 0.3%). In kind it is functional.
For experiment [10], the system named is MDA-MB-231. Kind of experiment: Induction of apoptosis in human MDA-MB-231 cells assessed as early apoptotic cells at 7.04 uM incubated for 48 hrs AnnexinV/ propidium iodide staining based flow cytometry (Rvb= 0.3%). Type of experiment: functional.
Experiment [11] relates to MDA-MB-231. Briefly: Induction of apoptosis in human MDA-MB-231 cells assessed as late apoptotic cells at 2.2 uM incubated for 48 hrs AnnexinV/ propidium iodide staining based flow cytometry (Rvb= 0.40%). In kind it is functional.
The test system of experiment [12] is MDA-MB-231. Briefly: Induction of apoptosis in human MDA-MB-231 cells assessed as viable cells at 0.88 uM incubated for 48 hrs AnnexinV/ propidium iodide staining based flow cytometry (Rvb= 99.02%). In kind it is functional. To be noted: read-out: Activity.
The subject of experiment [13] is MDA-MB-231. Kind of experiment: Induction of apoptosis in human MDA-MB-231 cells assessed as viable cells at 1.76 uM incubated for 48 hrs AnnexinV/ propidium iodide staining based flow cytometry (Rvb= 99.02%). Type of experiment: functional. The conditions noted are these: read-out: Activity.
Experiment [14] has as its system MDA-MB-231. Kind of experiment: Inhibition of cell migration in human MDA-MB-231 cells at 0.88 uM incubated for 12 hrs by scratch wound healing assay. Type of experiment: functional, cell-based.
The subject of experiment [15] is MDA-MB-231. Briefly: Inhibition of PI3K/AKT signalling pathway in human MDA-MB-231 cells assessed as upregulation of PTEN expression at 1 to 10 uM incubated for 48 hrs by western blot analysis. Type of experiment: cell-based. The conditions noted are these: dose 1-10 µM, DDE = dose-dependent effect. The procedure, abridged: (§2)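 MDA-MB-231 treated at 1, 5 and 10 μM at 37 °C, then lysed in RIPA/PMSF for 30 min at 0 °C and cleared at 14 000 × g, 4 °C. Protein quantified by BCA; 40 μg resolved by SDS-PAGE and transferred to PVDF. Blocked in 5% skim milk, primary antibody overnight at 4 °C, secondary 2 h at room temperature, chemiluminescent imaging.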
(In general: Immunoblotting shows a protein as a band on a membrane.)

Experiment [16] has as its system MDA-MB-231. Briefly: Induction of apoptosis in human MDA-MB-231 cells assessed as downregulation of Bcl-2 expression at 1 to 10 uM incubated for 48 hrs by western blot analysis. Type of experiment: functional, cell-based. To be noted: dose 1-10 µM, DDE = dose-dependent effect. A digest of the protocol: as §2
Experiment [17] deals with MDA-MB-231. Kind of experiment: Induction of apoptosis in human MDA-MB-231 cells assessed as upregulation of Bax expression at 1 to 10 uM incubated for 48 hrs by western blot analysis. In kind it is functional, cell-based. To be noted: dose 1-10 µM, DDE = dose-dependent effect.
Experiment [18] concerns MDA-MB-231. Briefly: Induction of apoptosis in human MDA-MB-231 cells assessed as upregulation of Caspase-3 expression at 1 to 10 uM incubated for 48 hrs by western blot analysis. The conditions noted are these: dose 1-10 µM, DDE = dose-dependent effect. In kind it is functional, cell-based.

pIC50: −log10 of the molar value. Calls of active or inactive are those of the source. The calls are words filed in the database; no cut-off is given here.

Take `O=C(Nc1cccc(-c2oc3cc(-c4ccc(F)cc4)ccc3c(=O)c2O)c1)c1ccc(Cl)nc1`: the pIC50 with MCF7 is 5.54; with HCC1937 it was 5.12; in the experiment on GTL 16 cell line, 5.12; in the experiment with HeLa, 5.39. The inhibition result with MDA-MB-231 [1] and with MDA-MB-231 [15] was “Dde” throughout. The Activity result in the experiment with MDA-MB-231 [2] was “Dde”; with MDA-MB-231 [3] it was 1.53%; in the experiment on MDA-MB-231 [4] it was 2.1%; in the experiment with MDA-MB-231 [5] it was 1.92%; in the experiment on MDA-MB-231 [6], 1.48%; with MDA-MB-231 [7], 3.88%. The Activity with MDA-MB-231 [8] is 7.49%; in the experiment with MDA-MB-231 [9], 15.04%; in the experiment with MDA-MB-231 [10], 23.85%; in the experiment on MDA-MB-231 [11], 61.14%; in the experiment on MDA-MB-231 [16], “Dde”; with MDA-MB-231 [17], “Dde”. The Activity result with MDA-MB-231 [18] was “Dde”. Moreover, the viability at 0.88 µM in the experiment on MDA-MB-231 [12] worked out at 74.3%. Besides, the viability at 1.76 µM in the experiment with MDA-MB-231 [13] was determined as 45.8%. Moreover, the inhibition entry with MDA-MB-231 [14] is “Active”.
